“Also recorded” adds a separate entry of the source. Values belong to the molecule of their own block, whether it stands above or below them.
Key:
mAb TnI-1 = test: Competitive ELISA affinity titration against mAb TnI-1; assay type: binding; conditions: compared with wild type at ~0.1 μM (Figure 8)
How it was run: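 Wells coated overnight at 4°C with purified bovine cardiac TnI in pH 7.0 PIPES/KCl/MgCl2 buffer, then blocked with 1% BSA. mAb TnI-1 was added at a preset sub-maximal level together with serial dilutions of biologically or chemically made peptide. Detection used HRP anti-mouse IgG and H2O2-ABTS, read at 420 nm every 5 min for 30 min. Triplicate wells; each assay repeated.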

[1] = system: skinned rat ventricular papillary muscle; test: Force-pCa contractility of skinned rat ventricular papillary muscle; assay type: cell-based; conditions: 20 μM peptide, 15°C
How it was run: (§1)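 Left ventricular papillary muscle was cryosectioned at 35 μm, cut into 140–150 μm strips and stored at −20°C in glycerol relaxing buffer. Strips were clip-mounted, skinned 20 min in 1% Triton X-100 and set to sarcomere length 2.0 or 2.3 μm. Isometric force was read at pCa 6.5–4.5 at 15°C, then repeated with 20 μM peptide. Curves were Hill-fitted and compared by paired t-test.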

[2] = system: skinned mouse EDL muscle fibers; test: Force-pCa contractility of skinned mouse EDL muscle fibers; assay type: cell-based; conditions: 20 μM peptide; sarcomere length 2.7 μm; 15°C; N = 4
How it was run: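 Whole EDL from adult C57BL/6 mice was split along the fibres in relaxing buffer and stored at −20°C in 50% glycerol buffer. Fibres were mounted on T-clips, further skinned 20 min in 1% Triton X-100 and set to sarcomere length 2.7 μm. Force was read at pCa 6.5–4.5 at 15°C, before and after adding 20 μM peptide; curves were Hill-fitted.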

[3] = system: skinned mouse ventricular papillary muscle; test: Force-pCa contractility of skinned mouse ventricular papillary muscle; assay type: cell-based; conditions: 20 μM peptide, 15°C
How it was run: as §1

[4] = molecular target: bovine cardiac α-tropomyosin (bovine, UniProt Q5KR49 1-284); test: ELISA

Molecule: HcTnI-C27-H: R192H mutant of the C-terminal 27 amino acid peptide of human cardiac TnI (ENREVGDWHKNIDALSGMEGRKKKFES; left off: Tx3 metal-binding tag, N-terminal, cleaved | SUMO, N-terminal, cleaved)
Effect on competition for mAb TnI-1 compared with wild type peptide (mAb TnI-1): only minimum effect

Molecule: HcTnI-C27: C-terminal 27 amino acid peptide of human cardiac TnI (ENREVGDWRKNIDALSGMEGRKKKFES; left off: Tx3 metal-binding tag, N-terminal, cleaved | SUMO, N-terminal, cleaved)
Effect on Ca^2+-sensitization by increasing sarcomere length, rat ([1]; SL increased from 2.0 μm to 2.3 μm): completely diminishing the Ca^2+-sensitization effect; also recorded: diminished the Ca^2+-sensitization effect
Effect on cooperativity (n), rat, SL 2.0 μm ([1]; sarcomere length 2.0 μm, pH 7.0, N = 4): small effect on lowering pCa50 and cooperativity
Effect on cooperativity (n), rat, SL 2.3 μm ([1]; sarcomere length 2.3 μm, pH 7.0, n = 3): significantly decreased Ca^2+ sensitivity and cooperativity (n)
Effect on myofilament Ca^2+ sensitivity, mouse EDL [2]: myofilament Ca^2+-desensitization effect predominantly in the activated state; also recorded: decreases in myofilament Ca^2+ sensitivity in the activated state at higher Ca^2+ concentrations
Maximum force production, mouse EDL [2]: without change of maximum force production
Effect on force-pCa curves, mouse cardiac, both sarcomere lengths ([3]; SL 2.0 μm and 2.3 μm): right-shifts of the force-pCa curves
Effect on Ca^2+-sensitivity (force-pCa curve), mouse cardiac, SL 2.0 μm ([3]; sarcomere length 2.0 μm, N = 3): more obvious at sarcomere length of 2.0 μm in the activated state; also recorded: decreased Ca^2+-sensitivity
Effect on cooperativity (n), mouse cardiac, SL 2.0 μm ([3]; sarcomere length 2.0 μm, N = 3): significantly lowered cooperativity
Effect on Ca^2+-sensitivity (force-pCa curve), mouse cardiac, SL 2.3 μm ([3]; sarcomere length 2.3 μm, n = 4): decreased Ca^2+-sensitivity

binding result [4]: binds
B1: C-terminal 27 amino acid peptide of human cardiac TnI (HcTnI-C27), free peptide (peptide, UniProt P19429 184-210, looked up)
peptide: ENREVGDWRKNIDALSGMEGRKKKFES
